Laboratory results published in ChEMBL document CHEMBL4251599, “Synthesis and biological evaluation of coumarin derivatives containing imidazole skeleton as potential antibacterial agents” (Eur J Med Chem, 2018).
Converted amounts (≈) assume the structure as drawn.

Experiments:
Flavobacterium columnare [1] = experiment: Antibacterial activity against Flavobacterium columnare FC-G1 after 24 hrs by two fold serial dilution method; format: functional; conditions: FC-G1, 24 h
In short: (§1)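 Broth two-fold serial dilution per CLSI, in nutrient broth. Inoculum from 24 h cultures at 28 ± 1 °C, adjusted in saline to 1×10^7-2×10^7 cfu/mL, then diluted to 1×10^5-2×10^5 cfu/mL. Test range 256 down to 0.50 µM and lower. Tubes held 24 h at 28 ± 1 °C. MIC read visually. Enrofloxacin and norfloxacin served as standards.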

Flavobacterium columnare [2] = experiment: Bactericidal activity against Flavobacterium columnare FC-G1 incubated for 24 hrs followed by re-plating on nutrient agar and measured after overnight incubation by two fold serial dilution method; format: functional; conditions: FC-G1, 24 h
In short: (§2)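 After the MIC read, 100 µl from every tube without visible growth was spread on nutrient agar lacking compound. Plates were incubated overnight at 28 ± 1 °C. MBC was taken as the lowest concentration killing >99.9% of the initial population, seen as no growth on agar.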

Streptococcus agalactiae [3] = experiment: Bactericidal activity against Streptococcus agalactiae WB1445 incubated for 24 hrs followed by re-plating on nutrient agar and measured after overnight incubation by two fold serial dilution method; format: functional; conditions: WB1445, 24 h; in short: as §2
Streptococcus agalactiae [4] = experiment: Antibacterial activity against Streptococcus agalactiae WB1445 after 24 hrs by two fold serial dilution method; format: functional; conditions: WB1445, 24 h; in short: as §1
[5] = molecular target: T1, Enoyl-(Acyl-carrier-protein) reductase II (Streptococcus agalactiae serotype V (strain ATCC BAA-611 / 2603 V/R), UniProt Q8E1K8); experiment: Inhibition of Streptococcus agalactiae WB1445 FabK in presence of t-O-NAC and NADH up to 1 min by spectrophotometric analysis
T1 sequence (Q8E1K8 whole entry): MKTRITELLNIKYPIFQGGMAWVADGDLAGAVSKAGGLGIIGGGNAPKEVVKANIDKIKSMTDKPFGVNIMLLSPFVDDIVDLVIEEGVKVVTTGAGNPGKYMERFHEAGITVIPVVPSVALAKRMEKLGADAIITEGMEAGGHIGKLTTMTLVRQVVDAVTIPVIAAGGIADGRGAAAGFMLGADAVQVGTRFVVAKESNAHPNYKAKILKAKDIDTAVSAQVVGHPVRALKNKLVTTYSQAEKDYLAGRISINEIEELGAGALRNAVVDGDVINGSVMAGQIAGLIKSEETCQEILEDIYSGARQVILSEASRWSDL
In short: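 Recombinant His-tagged FabK (20 µL of 150 µg/mL stock) was assayed in 100 µL of 0.1 M ADA-DTT, pH 6.5, against compounds at 128-1 µM, with 10 µL of 4 mM t-O-NAC. Addition of 20 µL of 2 mM NADH started the reaction. Absorbance at 340 nm was read for 1 min. IC50 was estimated from dose-response curves.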

[6] = Inhibition of Escherichia coli ATCC 35150 FabI in presence of t-O-NAC and NADH up to 1 min by spectrophotometric analysis
In short: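 Recombinant His-tagged FabI, expressed in E. coli BL21(DE3) and purified on Ni-NTA, was used at 20 µL of 100 µg/mL stock in 0.1 M PBS-DTT. Compounds were tested at 128-1 µM with 10 µL of 4 mM t-O-NAC, and 20 µL of 2 mM NADH started the reaction. NADH oxidation was followed at 340 nm for 1 min. IC50 came from dose-response plots.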

Staphylococcus aureus [7] = experiment: Antibacterial activity against Staphylococcus aureus ATCC 29213 after 24 hrs by two fold serial dilution method; format: functional; conditions: ATCC 29213, 24 h; in short: as §1
Escherichia coli [8] = experiment: Antibacterial activity against Escherichia coli ATCC 35150 after 24 hrs by two fold serial dilution method; format: functional; conditions: ATCC 35150, 24 h; in short: as §1
Escherichia coli [9] = experiment: Bactericidal activity against Escherichia coli ATCC 35150 incubated for 24 hrs followed by re-plating on nutrient agar and measured after overnight incubation by two fold serial dilution method; format: functional; conditions: ATCC 35150, 24 h; in short: as §2
Staphylococcus aureus [10] = experiment: Bactericidal activity against Staphylococcus aureus ATCC 29213 incubated for 24 hrs followed by re-plating on nutrient agar and measured after overnight incubation by two fold serial dilution method; format: functional; conditions: ATCC 29213, 24 h; in short: as §2

| Structure (SMILES) | MIC (Flavobacterium columnare [1]) [µM] | MIC (Streptococcus agalactiae [4]) [µM] | IC50 [5] [µM] | IC50 [6] [µM] | MIC (Staphylococcus aureus [7]) [µM] | MIC (Escherichia coli [8]) [µM] | MBC (Flavobacterium columnare [2]) [µM] | MBC (Streptococcus agalactiae [3]) [µM] | MBC (Escherichia coli [9]) [µM] | MBC (Staphylococcus aureus [10]) [µM] |
| --- | --- | --- | --- | --- | --- | --- | --- | --- | --- | --- |
| O=c1ccc2ccc(OCCCCCCCCn3cncn3)cc2o1 | 64 (≈ 21.9 µg/mL) | 32 (≈ 10.9 µg/mL) | 7.68 | 79.5 | – | – | 128 (≈ 43.7 µg/mL) | 64 (≈ 21.9 µg/mL) | – | – |
| Cc1nccn1CCCCCCCCCCOc1ccc2ccc(=O)oc2c1 | 8 (≈ 3.06 µg/mL) | 8 (≈ 3.06 µg/mL) | 4.21 | 108 | 64 (≈ 24.5 µg/mL) | > 256 | 16 (≈ 6.12 µg/mL) | 16 (≈ 6.12 µg/mL) | > 256 | 128 (≈ 49 µg/mL) |
| Cc1nccn1CCCCCCOc1ccc2ccc(=O)oc2c1 | 16 (≈ 5.22 µg/mL) | 128 (≈ 41.8 µg/mL) | 3.44 | 1.2 | 64 (≈ 20.9 µg/mL) | 8 (≈ 2.61 µg/mL) | 32 (≈ 10.4 µg/mL) | 256 (≈ 83.6 µg/mL) | 64 (≈ 20.9 µg/mL) | 256 (≈ 83.6 µg/mL) |
| O=c1ccc2ccc(OCCCCCCCCCCn3ccnc3)cc2o1 | 16 (≈ 5.9 µg/mL) | 8 (≈ 2.95 µg/mL) | 5.03 | > 256 | 64 (≈ 23.6 µg/mL) | > 256 | 16 (≈ 5.9 µg/mL) | 16 (≈ 5.9 µg/mL) | > 256 | 128 (≈ 47.2 µg/mL) |
| Cc1nccn1CCCCCCCCOc1ccc2ccc(=O)oc2c1 | 2 (≈ 0.709 µg/mL) | 4 (≈ 1.42 µg/mL) | 1.13 | 112 | 16 (≈ 5.67 µg/mL) | > 256 | 8 (≈ 2.84 µg/mL) | 16 (≈ 5.67 µg/mL) | > 256 | 128 (≈ 45.4 µg/mL) |
| O=c1ccc2ccc(OCCCCCCCCn3ccnc3)cc2o1 | 4 (≈ 1.36 µg/mL) | 8 (≈ 2.72 µg/mL) | 2.74 | 158 | 16 (≈ 5.45 µg/mL) | > 256 | 8 (≈ 2.72 µg/mL) | 16 (≈ 5.45 µg/mL) | > 256 | 128 (≈ 43.6 µg/mL) |
| Cc1nccn1CCCCOc1ccc2ccc(=O)oc2c1 | > 256 | > 256 | > 256 | 4.46 | 256 (≈ 76.4 µg/mL) | 64 (≈ 19.1 µg/mL) | > 256 | > 256 | 256 (≈ 76.4 µg/mL) | 256 (≈ 76.4 µg/mL) |

The next lines start with results.

| MIC (Flavobacterium columnare [1]) [µM] | MIC (Streptococcus agalactiae [4]) [µM] | IC50 [5] [µM] | IC50 [6] [µM] | MIC (Staphylococcus aureus [7]) [µM] | MIC (Escherichia coli [8]) [µM] | Structure (SMILES) | MBC (Flavobacterium columnare [2]) [µM] | MBC (Streptococcus agalactiae [3]) [µM] | MBC (Escherichia coli [9]) [µM] | MBC (Staphylococcus aureus [10]) [µM] |
| --- | --- | --- | --- | --- | --- | --- | --- | --- | --- | --- |
| 4 (≈ 1.42 µg/mL) | 4 (≈ 1.42 µg/mL) | 1.75 | 117 | 8 (≈ 2.84 µg/mL) | > 256 | Cc1cn(CCCCCCCCOc2ccc3ccc(=O)oc3c2)cn1 | 8 (≈ 2.84 µg/mL) | 16 (≈ 5.67 µg/mL) | > 256 | 64 (≈ 22.7 µg/mL) |
| 16 (≈ 6.12 µg/mL) | 8 (≈ 3.06 µg/mL) | 4.37 | 115 | 32 (≈ 12.2 µg/mL) | > 256 | Cc1cn(CCCCCCCCCCOc2ccc3ccc(=O)oc3c2)cn1 | 16 (≈ 6.12 µg/mL) | 16 (≈ 6.12 µg/mL) | > 256 | 128 (≈ 49 µg/mL) |
| 32 (≈ 10.4 µg/mL) | 128 (≈ 41.8 µg/mL) | 3.59 | 1.35 | 32 (≈ 10.4 µg/mL) | 16 (≈ 5.22 µg/mL) | Cc1cn(CCCCCCOc2ccc3ccc(=O)oc3c2)cn1 | 128 (≈ 41.8 µg/mL) | 256 (≈ 83.6 µg/mL) | 64 (≈ 20.9 µg/mL) | 128 (≈ 41.8 µg/mL) |
